Assay outcomes deposited in PubChem by several laboratories.
An excerpt weighted towards active compounds, which were near 2.2% of everything screened.
Mcl-1 Bim block – inhibitors of Bim-Mcl-1 interaction, human; 0.1% of 190,000 active; Bead-based flow cytometry, Bim peptide-Mcl-1 binding; inhibition, % at 10 µM; AID 1009; in the data active = inhibition above about 40%
RBBP9 inhibitor – blocks human serine hydrolase RBBP9; recombinant RBBP9, FP-Rh probe fluorescence polarization; inhibition, % at 7.94 µM; 0.2% of 220,000 active; AID 1515;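 active = inhibition above the campaign mean of all tested compounds plus 3 SD, cut at about 14% in these data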
Target sequence (O75884 whole entry, looked up): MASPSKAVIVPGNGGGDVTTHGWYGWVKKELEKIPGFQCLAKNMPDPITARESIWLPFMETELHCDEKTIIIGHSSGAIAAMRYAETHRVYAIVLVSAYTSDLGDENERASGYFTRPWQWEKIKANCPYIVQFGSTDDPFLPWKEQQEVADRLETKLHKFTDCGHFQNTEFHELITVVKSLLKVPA
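System: RBBP9 protein / Buffer or medium: Tris/NaCl buffer pH 8.0 with 0.1% Pluronic / Probe or stimulus: Serine-hydrolase probe FP-Rh, 375 nM pre-mixing / Dosing: 7.94 µM single dose, 0.794% DMSO / Times: enzyme-compound preincubation 30 min, then probe labeling 45 min, 25 °C / Technique: fluorescence polarization (mP), excitation 525 nm, emission 598 nm / Replication: singlicate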
EBV gp42 block – blocks Epstein-Barr virus glycoprotein 42 binding. Q1HVG2. Fluorescence polarization binding assay, mP read-out. inhibition, % (tested at 21.74 µM). 0.42% of 220,000 active; in the data active = inhibition above about 50%
Target sequence (Q1HVG2 whole entry, looked up): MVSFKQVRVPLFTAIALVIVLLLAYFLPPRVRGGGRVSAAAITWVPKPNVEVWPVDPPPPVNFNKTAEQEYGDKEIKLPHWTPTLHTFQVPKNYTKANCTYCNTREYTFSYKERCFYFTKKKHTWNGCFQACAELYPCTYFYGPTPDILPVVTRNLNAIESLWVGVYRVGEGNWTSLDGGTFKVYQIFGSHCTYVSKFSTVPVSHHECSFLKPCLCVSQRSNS
Mcl1-Noxa inh – disrupts binding of human Mcl-1 to Noxa peptide | inhibition, % at 21.7 µM | 1.5% of 220,000 active | AID 1022 | TR-FRET Mcl-1/Noxa peptide binding, 2 h | Q07820;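 active = compounds that cut the protein-peptide binding signal by more than 50% relative to plate controls in a single-dose test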;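 note: His-tagged Mcl-1 with rhodamine Noxa BH3 peptide and terbium anti-His antibody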
MCL1 BIM primary – inhibitors of human MCL1 binding to BIM-BH3 peptide. AID 2057. inhibition, % at 10.9 µM. Q07820. GST-MCL1 / FITC-Bim-BH3 fluorescence polarization. 0.68% of 320,000 active;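 active = inhibition above the mean inhibition of all tested compounds plus 3 SD, set per campaign, cut at about 40% in these data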;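 note: higher means more loss of mP so more displacement of Bim peptide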
Mcl1 Bid PPI – Mcl-1/Bid interaction inhibition; Q07820; TR-FRET Mcl-1/Bid-Dy647 peptide binding, 1536-well; inhibition, % at 21.7 µM; 0.97% of 220,000 active; AID 1021;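 active = compounds that cut the binding signal by more than half at the single screening dose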;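 note: His-tagged Mcl-1 with europium anti-His antibody binding Bid BH3 peptide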
RBBP9 confirm – confirmation of human RBBP9 inhibitors; shares compounds with RBBP9 inhibitor; recombinant RBBP9, FP-Rh probe fluorescence polarization; inhibition, % at 7.94 µM; 36% of 410 active;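 active = inhibition above the hit cutoff derived for the primary screen, cut at about 15% in these data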
Bcl-xL conf – Bcl-xL (human) inhibition, MCL1 counter-screen confirmation. shares compounds with MCL1 BIM primary. AID 2166. GST-Bcl-xL / FITC-Bim BH3 peptide FP binding. inhibition, % at 10.9 µM. 54% of 1,700 active;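 active = inhibition above a cutoff equal to the mean inhibition of all tested compounds plus 3 SD, cut at about 30% in these data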
MCL1 inh confirm – confirmation of human MCL1 and BIM-BH3 interaction inhibitors; 61% of 1,700 active; inhibition, % at 10.9 µM; GST-MCL1 / FITC-Bim-BH3 fluorescence polarization; shares compounds with MCL1 BIM primary;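 active = inhibition above the average of all tested compounds plus 3 SD, cut at about 40% in these data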
Numbers stand for hits; - = inactive; . = not tested or not shown.

SMILES	Mcl-1 Bim block	RBBP9 inhibitor	EBV gp42 block	Mcl1-Noxa inh	MCL1 BIM primary	Mcl1 Bid PPI	others
CN(C)N=O	.	.	.	.	-	.
CCOc1ccc(NC(=O)c2c(O)[nH]c(=O)[nH]c2=O)cc1	.	.	.	.	-	.
CC(C)c1ccc(N2C(=O)NC(=O)/C(=C/c3cnc(-c4ccccc4)nc3)C2=O)cc1	-	-	-	61	-	-
c1ccc(C(OCCN2CCN(c3ncccn3)CC2)c2ccccc2)cc1	.	.	.	.	-	.
CN(C)c1ccc(/C=C/C=C2/C(=O)NC(=O)N(c3ccccc3)C2=O)cc1	-	-	-	58	.	52
O=c1cccc2n1CC1CC2CN(S(=O)(=O)c2ccccc2)C1 (stereo not drawn)	-	-	-	-	-	-
CCN(CC)C(=O)N[C@H]1C[C@@H]2c3cccc4[nH]cc(c34)C[C@H]2N(C)C1	-	-	-	-	-	-
CN1C(=O)N(C)C(=O)C2(Cc3cc(N)ccc3N3CCN(c4ccccc4F)CC32)C1=O (stereo not drawn)	-	-	-	57	-	91
CCCCCCn1c(O)c(C=NCCN2CCCCC2)c(=O)[nH]c1=O	-	-	-	-	-	-
Cc1cc(N2CCCCC2)ccc1C=C1C(=O)N(C)C(=S)N(C)C1=O	-	-	-	68	-	-
CCCCCCCCn1sccc1=O	.	.	.	.	-	.
CCOC(=O)c1c(/N=C/c2c(O)n(-c3ccccc3F)c(=S)[nH]c2=O)sc2c1CCCC2	-	-	130	-	-	-
Cc1ccc(-n2nc(C)cc2NC(=O)COc2cc(C)cc3oc(=O)c4c(c23)CCC4)cc1	-	-	-	106	-	-
CN1CCN2c3ccc(N)cc3CC3(C(=O)NC(=O)NC3=O)C2C1 (stereo not drawn)	.	21	-	-	.	97	RBBP9 confirm=65
COc1ccc(N/N=C/c2c(O)n(-c3ccc(C)c(C)c3)c(=O)[nH]c2=O)cc1	-	-	-	-	54	-	Bcl-xL conf=-;MCL1 inh confirm=-
COC(=O)c1c(C)[nH]c(C(=O)C(C)[N+]23CCN(CC2)CC3)c1C (stereo not drawn)	-	-	-	-	-	74
O=C1/C(=C\c2ccncc2)N2CCC1CC2	.	-	-	-	-	-
O=c1[nH]c(O)c(/C=C2/C=CC(c3cc(Cl)ccc3Cl)=N2)c(=O)[nH]1	.	-	-	-	-	67
CCCCCCn1c(O)c(C=NCCN2CCOCC2)c(=O)[nH]c1=O	-	-	-	-	-	99
O=C1/C(=C\c2ccc(Cl)c(Cl)c2)N2CCC1CC2	.	-	-	-	-	54
Cc1cc([N+](=O)[O-])c2ccccc2[n+]1[O-]	.	-	-	-	-	-
COC(=O)C1C=C2c3cccc4[nH]cc(c34)CC2N(C)C1 (stereo not drawn)	.	21	114	-	.	-
C[C@]12CCC(=O)C=C1CC[C@@H]1C2[C@H](O)C[C@]2(C)C(=O)CCC12 (stereo partly drawn)	.	.	.	.	-	.
CCOC(=O)c1ccc(N=Cc2c(O)n(-c3ccc(OC)cc3)c(=S)[nH]c2=O)cc1	-	-	-	-	-	-
CCOC(=O)c1ccc(NC(=O)c2c(O)[nH]c(=O)[nH]c2=O)cc1	-	-	77	-	-	-
Cc1ccc(Cn2nc(C(=O)Nc3ccc(Br)cc3)cc2C)cc1	.	.	.	.	-	.
O=C1NC(=O)N(Cc2ccccc2)C(=O)/C1=C/c1cnc(-c2ccccc2)nc1	-	-	-	51	-	-
CC(=O)O[C@H]1[C@H]2O[C@]23[C@@H]2CC[C@]4(O)C[C@@H](O)CC[C@]4(C)C2CC[C@]3(C)[C@H]1c1ccc(=O)oc1 (stereo partly drawn)	.	.	.	.	-	.
CSc1ncc(/C=C2/C(=O)NC(=O)N(c3ccc(C(C)C)cc3)C2=O)cn1	-	-	-	-	-	-
CCOC(=O)c1c(/N=C/c2c(O)n(-c3ccc(F)cc3)c(=S)[nH]c2=O)sc2c1CCCC2	-	-	56	-	-	-
